Source: the EternaBench riboswitch data

System: MS2 coat protein
Test: apparent Kd, MS2 coat protein; higher = weaker binding; RNA-MaP array
Procedure, shortened: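 Apparent Kd is the median of per-cluster binding-curve fits for designed RNAs transcribed from sequenced DNA templates on an Illumina sequencing chip. The RNAs were incubated at room temperature with fluorescently labeled MS2 coat protein at 1.5 nM to 3 μM, with or without input ligand, and designs measured on fewer than 10 clusters were excluded.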

[1] = designed as: ON switch for flavin mononucleotide, no ligand
[2] = ligand present: flavin mononucleotide, designed as: ON switch for flavin mononucleotide
[3] = designed as: OFF switch for flavin mononucleotide, no ligand
[4] = ligand present: flavin mononucleotide, designed as: OFF switch for flavin mononucleotide
[5] = designed as: ON switch for theophylline, no ligand
[6] = ligand present: theophylline, designed as: ON switch for theophylline
[7] = designed as: OFF switch for theophylline, no ligand
[8] = ligand present: theophylline, designed as: OFF switch for theophylline
[9] = designed as: ON switch for tryptophan, no ligand
[10] = ligand present: tryptophan, designed as: ON switch for tryptophan

Sequence	apparent Kd [1]	apparent Kd [2]	apparent Kd [3]	apparent Kd [4]	also measured
UAAAUGUUUUAGAAGGGAUAAUGCGGCAUUGAAUCAGGAUAUAAAGCUAUAAACACAUGAGGAUCACCCAUGUCCCAGGUUAAA	477 nM	143 nM			
CCCUCGUUAUAGAAGGUCACAUUAAAUAAACAUGAAGGAUAUAUACCCAUUACACAUGAGGAUCACCCAUGUUAGGGCUGGCAU			14.2 nM	13.6 nM	
AUAACACAUGAGGAUCACCCAUGUAAGGAUACCAGUUUCUGAUUAAACCCUUGGCAGCCUAGAGAUAGUCAUGUAAUAACGGCGA					apparent Kd [5]: 11.9 nM; apparent Kd [6]: 19 nM
AUCAAGUCAGGAUAUGAACUAAAGAUGGAAAACGUAGCAAAACAGAAGGGACAUGAGGAUCACCCAUGUGGAAG			19.9 nM	17 nM	
AGUGCUACGUGUAAUCAAAGAGAACCAGAUACCAGAUUAGCAUACAUCCCUUGGCAGCUGCAUACAUGAGGAUCACCCAUGUCAG					apparent Kd [7]: 37.2 nM; apparent Kd [8]: 39.1 nM
GAUGGCCUAGGAUAUACGCGUUGGUUGGCUCGUCACGAUACACAUGAGGAUCACCCAUGUAGAAGGAGGAGAGU			10.5 nM	11.7 nM	
ACCUGGCGGCAGAAGGCCCGCGAUUAACGUAAGGGAGGAUAUGCAUUGUGCGGUGGGACAUGAGGAUCACCCAUGUGCAGCCAG			672 nM	409 nM	
GCUAUAUCGUAGCUAACAUGAGGAUCACCCAUGUGAAGGAAGAGAAGGUGCAUCUAACAGACCCGCAAGGAUAUCUAGAUAAAG	18.8 nM	16.1 nM			
GGGCCACCUCUAACAUGAGGAUCACCCAUGUUCGUCGGUUCCGAGGAUAUGUCUAGACGUAACGGACAGAAGGCGGUCCGGCUG			26.2 nM	81 nM	
CAACCACACAUAAGGCAAGGACAUGAGGAUCACCCAUGUGGUAGAAGGCAUCCUAAUGCGGACGAUGAGGAUAUACGACGUGCA			75.5 nM	50 nM	
UUCCUGAAAGGAUAUACCUGGCCCGUGAACUGGAUAAAAGCACAUGAGGAUCACCCAUGUAGAAGGUUCGAUUA			7.14 nM	7.02 nM	
GUGAUACAUGAGGAUCACCCAUGUUAAGGUCUUGCAGGAUAUCCAGAACUCGAGAUAGAUGGAGAAGGGCAUGCAU	12.6 nM	9.76 nM			
ACCAGUAAAUAGCAAUCACAUGAGGAUCACCCAUGUACUGACAAGGAUAUAGUCUAAGAAUAGUGCUAGAAGGUGUUUCCCUAA	168 nM	101 nM			
AGCAUCGCAGGAUAUACAUGAGGAUCACCCAUGUAAAAUAACAAACUUGAACCUGCAAGUAGAAGGGCGUAACG			8.31 nM	7.87 nM	
CGUUGACAUGAGGAUCACCCAUGUUCCCUAGCCACAGGAUAUCGACGCGUGCUCGCUAGACGAGAAGGGUGGUAAA	30.4 nM	11.7 nM			
GCGGAACAUGAGGAUCACCCAUGUCAGGAUAUACGCACGGAGUAGGAGGAGGCCUAUGGUAGAAGGGACAGUGA			10.8 nM	10.2 nM	
GUCCUACAUGAGGAUCACCCAUGUGGUCGUGGUAUAGGAUAUUAGGACUUUGUAAUCAGUUAAGAAGGAUAUCACU	60.1 nM	17.4 nM			
AGUGUAUACAAGAAGGAACAUGGACUAGGAUUGUUAGGAUAUUGCAUAAACAUGAGGAUCACCCAUGUGCGACACGCCCACAUC	35.4 nM	21.7 nM			
GACGAGGAACCAAAGGAUAUACACAUAAACACAUGAGGAUCACCCAUGUAUUAGAGGAUAAACAUGUAGAAGGUUGAUACGGCGUG	48.7 nM	36.9 nM			
CGAAUAUAGGCUACGUGUCAUUGAGGCGAUACCAGAUUAUGCCAGAUCCCUUGGCAGCGCCAAACAUGAGGAUCACCCAUGUUCA					apparent Kd [7]: 22.1 nM; apparent Kd [8]: 29.3 nM
GCGGGACAUGAGGAUCACCCAUGUGAGGAUAUGUGCAGUGGCAGGGACAGUUAAAAGUACAGAAGGCACAGCCC			19.7 nM	17.6 nM	
AGGUCGAAACUAGGAUAUCUUCACUAUGUCAGAAGAGAAGGAGUAGAGCAUGACAGUGAUAGUACAUGAGGAUCACCCAUGUUA			18.8 nM	15.7 nM	
CGGUCCACUGAGAAGGCUCACUCCAUGCCGAGGAGAGGAUAUCAAACCUAUAUUGCACGCAGCGAACAUGAGGAUCACCCAUGU	11 nM	8.73 nM			
AAUAUUAACGUCAGGAUAUGCCAUUCCCGUUGGCGGCAGAAGGGACAUGAGGAUCACCCAUGUGAAAACGUCAC			16.9 nM	25.6 nM	
AGAUUUUGCCAAGGAUAUUCGAUGCAUCAUGACAUGAGGAUCACCCAUGUAUAACGACUUGGGCUGAAGAAGGUGGACCAAGCU			11.8 nM	12 nM	
UCCACGGACCAAGGAUAUCCACAGUGAACCAGAGGAGAAGGUGGGAAUUACAUGAGGAUCACCCAUGUACGGGAUCUCCUGUAU	47.5 nM	41.7 nM			
UUCUCAUCGUACAUGAGGAUCACCCAUGUCUCCCAUUUACCCUAGGAUAUGAAAGACCUUUACUCUCAGAAGGAGGAUGAUGCA	63.2 nM	51.9 nM			

Sequence	apparent Kd [1]	apparent Kd [2]	apparent Kd [3]	apparent Kd [4]	also measured
AUGUAGAAUCUAGGAUAUGCGAGAAACUGCGAAGCAGAAGGAGACUUGUACAUGAGGAUCACCCAUGUCCCGGGCGUCCCAACU			17.7 nM	24.2 nM	
AGACAUGAGGAUCACCCAUGUUUGUGUAUCUGACCGCGCACUAGAAGGGAUUGGACAACUUACUAUCAGGAUAUAGACAACGGU	8.4 nM	6.95 nM			
AUACCAACGGUCAGGAUAUAGGUAACAAGGAAAGACUAGAAGGGACAUGAGGAUCACCCAUGUUUUAACAUGAU			7.28 nM	6.89 nM	
GGCGACAUGAGGAUCACCCAUGUGACACCUCGAGGACCGGUACGGCCGCCACUCGUAACCUGCACUAUAGCUACCACGAUUAGCC					apparent Kd [9]: 193 nM; apparent Kd [10]: 42.4 nM
GAAGACAUGAGGAUCACCCAUGUUACACACCGAGGACCGGUACGGCCGCCACUCGUAGGCCCUCGGCUCACCUGAGAUCCGCAUC					apparent Kd [9]: 23.8 nM; apparent Kd [10]: 22.6 nM
AUUGUGUAAGGAUAUUAUAGAAGAGGUAGGCAACUUCUGAAUAAGAAGGUACAUGAGGAUCACCCAUGUUCAAU			11.7 nM	12.1 nM	
GGAGGCCUUAGGGAUACCAGCUAAGUUGAGUACAUGAGGAUCACCCAUGUGUUCCCAGAGAGCCCUUGGCAGCCCUCAUCCGUUC					apparent Kd [5]: 11.6 nM; apparent Kd [6]: 10.8 nM
UAUGUAUAGAAGGAUAUCUAAUUACGCCCGAUAAGAGAAGGUCUGACAUGAGGAUCACCCAUGUUAUGGGAGGC			18.1 nM	23.3 nM	
CCACUACAUGAGGAUCACCCAUGUCAGGAUAUCAACCACGCCUCUCCUUGGACGUAGAUGAGAAGGGACGUGGG			16.7 nM	28.2 nM	
GGAAAAUAUAGGGAUACCAGAUAUGGCGUUGACAUGAGGAUCACCCAUGUCUUAGCAGUGAUCCCUUGGCAGCCCACACCAUCCG					apparent Kd [5]: 71.6 nM; apparent Kd [6]: 34 nM
AAAGAUUCCUGAACGCCGCAUACCGAUGAUACCAGCCAACGGAAAGGCCCUUGGCAGCAUUAAACAUGAGGAUCACCCAUGUCUA					apparent Kd [7]: 11.8 nM; apparent Kd [8]: 13.9 nM
GUAUUCAUGACGGCCGCCACUGCAAGCCUCCUCAUGGCAGAUUGACAUGAGGAUCACCCAUGUCUCAGGACCGGGUCUGGCAUCC					apparent Kd [9]: 188 nM; apparent Kd [10]: 171 nM
AUCACCUUCAAGAAGGUCCCAUACAUGAGGAUCACCCAUGUAAACAAAAUAAUAUGAAAUAAAAGGAAGGAUAUUGAACCAUGA	55.1 nM	30.3 nM			
CACCCGUCGACUUAGGAUAUACUGUUGUGAACAUGAGGAUCACCCAUGUAUUAAGCUAGAACGAAGUAGAAGGAAGUUUUCCUUGC	15.6 nM	13.1 nM			
CAGGGAAGAUGAGGAUAUCAUAGGAGGAUAUGUCGACACAUGAGGAUCACCCAUGUCGCUUACGUUGAGAAGGCAUUGACGUGU			13.2 nM	11.3 nM	
GCAAUACAUGAGGAUCACCCAUGUUUUAGAUACGAAGGAUAUGUGUAAGCGUACUAAUGUACAGAAGGUCGGAUUU	13.1 nM	9.26 nM			
AGCUCGACUCGCAGCUGGAUGCCCGCUUGCCGAGGACCGGUACGGCCGCCACUCGUCACUCGACAUGAGGAUCACCCAUGUGAUA					apparent Kd (designed as: OFF switch for tryptophan, no ligand): 88.3 nM; apparent Kd (ligand present: tryptophan, designed as: OFF switch for tryptophan): 45.6 nM
CAACAGGAGCAGAAGGUCCAACUCAUAAAUACGGAAGGAUAUGCGUGACCAACUAAAGAAACAUGAGGAUCACCCAUGUAAGCG	10.7 nM	7.53 nM			
UUUGUAUAGCAGAAGGCGUUAUUAGGAUGGCUACGAGGAUAUGCGGUACUCUAUUAGUACAUGAGGAUCACCCAUGUGUGGGCC	214 nM	145 nM			
UAAUUAACGUAGAAGGAAUCCCAUCCGUUGCAAUUAGGAUAUACGUUCCCUCGAACAUGAGGAUCACCCAUGUGGCAACCAUAU			14.7 nM	13.8 nM	
UCCCAGCAAGGAUAUACAUGAAAAGGUAAAGAAGAAAAGAAACAUGAGGAUCACCCAUGUAGAAGGUGCAAGAG			15.5 nM	18.4 nM	
UUGUACGAAACUGAUACCAGCCAGCAAUGCCACCAAGAGCACAUGAGGAUCACCCAUGUUGGCCCUUGGCAGCAGGACAAUAAGC					apparent Kd [7]: 8.63 nM; apparent Kd [8]: 9.47 nM
CUUAAGUGAGGAUAUCGUGGGACUACAUUAAUGAGAAUCAGCGAGAAGGCACAUGAGGAUCACCCAUGUGGUAA			18.6 nM	76.2 nM	
UCUCAUCAGUAGAAGGGCAGACCCUAACAAGGUGCAGGAUAUACUCUAAGUCCUACAUGAGGAUCACCCAUGUCAUAUAUCGGG			323 nM	196 nM	
UUACAACAUGAGGAUCACCCAUGUUAGGAUAUACGAGGGACAGCGCGGUUAUAUCCCUGUAGAAGGAACACGGG			39.6 nM	47.6 nM	
AAAAUUCUAGUGAGGAUAUGGUACGUUGUAGUAAGCCAGAAGGCACAUGAGGAUCACCCAUGUAUAAUGGACGA			31.1 nM	148 nM	
GGCGGGAGAAUAGGAUAUUCCGGUAAUCGACAUGAGGAUCACCCAUGUACCGUUCAACCGAUACCGAAGAAGGAUUAUAAGCCU	16.6 nM	13.8 nM			
